For eight compounds, EC50 and Activity results are on record in ChEMBL document CHEMBL3244154, “Synthesis of 1-deaza-6-thioguanosine and 1-deaza-6-(methylthio)guanosine” (1978).

In brackets after ≈: the same amount, converted by molar mass. Activity calls are given as the source filed them. The calls are words filed in the database; no cut-off is given here.

Assay [1] can be described thus: Cytotoxicity against human Hep2 cells. It is filed as functional. The following applies: HEp-2, read-out: ED50 (the source's name). The method in brief:
(§1)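 Growth inhibition of cultured cells. Activity is expressed as ED50 in μg/mL.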

In assay [2] the test system is L1210. Briefly: Antitumor activity against mouse L1210 cells assessed as increase in life span administered from day 1 to day 9 relative to control. It is filed as functional. On the set-up: concentration or dose not given beside the values. The method in brief:
(§2)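 In vivo assay in mice bearing leukemia L1210, dosed on days 1–9. Read-out is percent increase in life span of treated leukemic mice over untreated leukemic controls.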

Assay [3] has as its system KB. Briefly: Cytotoxicity against human KB cells. The assay is classed as functional. As to conditions: read-out: ED50 (the source's name). Put shortly:
as §1

Assay [4] deals with KB. Briefly: Cytotoxicity against human KB cells in presence of 5-amino-1H-imidazole-4-carboxamide. The assay is classed as functional, cell-based.
In assay [5] the test system is L1210. Nature of the assay: Antitumor activity against mouse L1210 cells assessed as increase in life span at 14 to 75 mg/kg administered from day 1 to day 9 relative to control. It is filed as functional, organism-based.
Assay [6] has as its system L1210. Nature of the assay: Antitumor activity against mouse L1210 cells assessed as increase in life span at 33 mg/kg administered from day 1 to day 9 relative to control. The assay is classed as functional. Put shortly: as §2
The next assay concerns HEp-2. Briefly: Cytotoxicity against human Hep2 cells in presence of 5-amino-1H-imidazole-4-carboxamide. It is filed as functional, cell-based.

Consider `CC(=O)Nc1cc(Cl)c2nc[nH]c2n1`, for which the EC50 (in assay [1]; in the assay with KB [3]) was more than 22 µg/mL in each case. In addition, the Activity in the assay with L1210 [2] is less than 15%.
Turning to `Nc1cc(Cl)c2nc[nH]c2n1`, the EC50 in assay [1] came out at 0.3 µg/mL (≈ 1.78 µM); in the assay on KB [3], 1 µg/mL (≈ 5.93 µM). Moreover, the outcome with KB [4], in the assay on L1210 [5] and in the assay with HEp-2 was Active. For the same compound, the Activity in the assay on L1210 [6] is given as 79%.
`Cc1ccc(S(=O)(=O)/N=c2\cc(Cl)c3ncn4c3n2C[C@H]2O[C@@H]4[C@@H]3OC(C)(C)O[C@@H]32)cc1`: the EC50 (in assay [1]; with KB [3]) was more than 22 µg/mL each time. For the same compound, in the assay with L1210 [2], the Activity was less than 15%.
On to `CSc1cc(N)nc2c1ncn2[C@@H]1O[C@H](CO)[C@@H](O)[C@H]1O`, for which the EC50 (in assay [1]; in the assay with KB [3]) was more than 22 µg/mL in each case. Also, the Activity in the assay on L1210 [2] is listed as less than 15%.
For `Nc1cc(S)c2ncn([C@@H]3O[C@H](CO)[C@@H](O)[C@H]3O)c2n1`, the EC50 (in assay [1]; in the assay on KB [3]) was more than 22 µg/mL in each case. In addition, the Activity in the assay with L1210 [2] was less than 15%.
As to `CSc1cc(N)nc2[nH]cnc12`, the EC50 (in assay [1]; in the assay with KB [3]) was more than 22 µg/mL throughout. Besides, the Activity in the assay on L1210 [2] is less than 15%.
For `Nc1cc(Cl)c2ncn([C@@H]3O[C@H](CO)[C@@H](O)[C@H]3O)c2n1`, the EC50 (in assay [1]; with KB [3]) was more than 22 µg/mL throughout. In addition, in the assay with L1210 [2], the Activity was less than 15%.
As for `CSc1cc(NC(C)=O)nc2[nH]cnc12`, the EC50 (in assay [1]; in the assay with KB [3]) was more than 22 µg/mL each time. In addition, the Activity with L1210 [2] is listed as less than 15%.
